Assay results from ChEMBL document CHEMBL1138474, “Modulation of the transient receptor potential vanilloid channel TRPV4 by 4alpha-phorbol esters: a structure-activity study” (J Med Chem, 2009).
Activity calls are given as the source filed them. The rule behind the calls is not given here.

Legend:
[1] = target: Transient receptor potential cation channel subfamily V member 4 (Mus musculus, UniProt Q9EPK8); assay: (§1) Activation of mouse wild type TRPV4 expressed in HEK293 cells assessed as increase in intracellular calcium concentration; format: cell-based
Procedure, shortened: (§2)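 mTRPV4 (wild type or the Y556A, S557A or W586A TM3-4 mutant) in pCAGGS/Ires-GFP was transiently transfected into HEK293 cells and incubated overnight. GFP-positive cells on poly-L-lysine coverslips were loaded with 4 µM Fura-2 AM for 30 min at 37 °C and perfused with Krebs solution (1.5 mM CaCl2, pH 7.4). The 340/380 nm ratio (510 nm emission) gave ∆Fura-2 ratio. EC50 came from a Hill fit, >15 cells, three transfections.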

[2] = target: Transient receptor potential cation channel subfamily V member 4 (Mus musculus, UniProt Q9EPK8, Y556A); assay: Activation of mouse TRPV4 Y556A mutant expressed in HEK293 cells assessed as increase in intracellular calcium concentration; format: cell-based; procedure, shortened: as §2
[3] = target: Transient receptor potential cation channel subfamily V member 4 (Mus musculus) (UniProt Q9EPK8); assay: Activation of mouse wild type TRPV4 expressed in HEK293 cells assessed as outward-inward rectifying current density at 500 nM at a holding potential of 100 mV by whole cell patch-clamp assay in presence of calcium; format: cell-based
Procedure, shortened: (§3)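 Whole-cell patch clamp was run on mTRPV4-transfected HEK293 cells using ramps from -100 to +100 mV. Bath (mM): 150 NaCl, 6 CsCl, 1 MgCl2, 5 CaCl2, 10 glucose, 10 HEPES, pH 7.4. Pipette (mM): 20 CsCl, 100 aspartate, 1 MgCl2, 10 HEPES, 4 Na-ATP, 10 BAPTA, free Ca2+ buffered to 200 nM, pH 7.4. Agonist was added to the bath. Five cells, >2 transfections.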

[4] = target: Transient receptor potential cation channel subfamily V member 4 (Mus musculus, UniProt Q9EPK8, W586A); assay: Activation of mouse TRPV4 W586A mutant expressed in HEK293 cells assessed as increase in intracellular calcium concentration; format: cell-based; procedure, shortened: as §2
[5] = target: Transient receptor potential cation channel subfamily V member 4 (Mus musculus) (UniProt Q9EPK8); assay: as §1; format: cell-based; procedure, shortened: as §2
[6] = target: Transient receptor potential cation channel subfamily V member 4 (Mus musculus) (UniProt Q9EPK8); assay: Activation of mouse wild type TRPV4 expressed in HEK293 cells assessed as outward-inward rectifying current density at 500 nM at a holding potential of 100 mV by whole cell patch-clamp assay in absence of calcium; format: cell-based
Procedure, shortened: as §3, with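 “mV. CaCl2 was omitted from both solutions.” for “mV.”, “MgCl2,” for “MgCl2, 5 CaCl2,”, “BAPTA,” for “BAPTA, free Ca2+ buffered to 200 nM,”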

[7] = tested on: HEK293; assay: Effect on intracellular calcium level in non transfected HEK293 cells; format: functional, cell-based; details: Homo sapiens
Procedure, shortened: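 GFP-negative cells from the same coverslips as the mTRPV4-transfected HEK293 cells served as untransfected controls. Cells were loaded with 4 µM Fura-2 AM for 30 min at 37 °C and perfused with Krebs solution (pH 7.4). ∆Fura-2 ratio was taken as (Rt−Rt0)/Rt0 from 340/380 nm excitation, with background subtracted.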

[8] = target: Transient receptor potential cation channel subfamily V member 4 (Mus musculus) (UniProt Q9EPK8); assay: Activation of mouse wild type TRPV4 expressed in HEK293 cells assessed as increase in intracellular calcium concentration at 1 uM in presence of TRP antagonist ruthenium red; format: functional, cell-based
Procedure, shortened: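 Single-cell fura-2 imaging was done on GFP-positive HEK293 cells transiently expressing mTRPV4, perfused with Krebs buffer (1.5 mM CaCl2, pH 7.4). Agonist at 1 µM was applied in the bath, and ruthenium red 1 µM was added to the extracellular solution as indicated. The read-out was the 340/380 nm ratio change. Three independent experiments were run.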

[9] = target: Transient receptor potential cation channel subfamily V member 4 (Mus musculus, UniProt Q9EPK8, S557A); assay: Activation of mouse TRPV4 S557A mutant expressed in HEK293 cells assessed as increase in intracellular calcium concentration; format: cell-based; procedure, shortened: as §2
[10] = target: T1, Transient receptor potential cation channel subfamily V member 2 (Homo sapiens) (UniProt Q9Y5S1); assay: Activation of TRPV2 expressed in HEK293 cells assessed as increase in intracellular calcium concentration; format: cell-based
T1 sequence (whole entry): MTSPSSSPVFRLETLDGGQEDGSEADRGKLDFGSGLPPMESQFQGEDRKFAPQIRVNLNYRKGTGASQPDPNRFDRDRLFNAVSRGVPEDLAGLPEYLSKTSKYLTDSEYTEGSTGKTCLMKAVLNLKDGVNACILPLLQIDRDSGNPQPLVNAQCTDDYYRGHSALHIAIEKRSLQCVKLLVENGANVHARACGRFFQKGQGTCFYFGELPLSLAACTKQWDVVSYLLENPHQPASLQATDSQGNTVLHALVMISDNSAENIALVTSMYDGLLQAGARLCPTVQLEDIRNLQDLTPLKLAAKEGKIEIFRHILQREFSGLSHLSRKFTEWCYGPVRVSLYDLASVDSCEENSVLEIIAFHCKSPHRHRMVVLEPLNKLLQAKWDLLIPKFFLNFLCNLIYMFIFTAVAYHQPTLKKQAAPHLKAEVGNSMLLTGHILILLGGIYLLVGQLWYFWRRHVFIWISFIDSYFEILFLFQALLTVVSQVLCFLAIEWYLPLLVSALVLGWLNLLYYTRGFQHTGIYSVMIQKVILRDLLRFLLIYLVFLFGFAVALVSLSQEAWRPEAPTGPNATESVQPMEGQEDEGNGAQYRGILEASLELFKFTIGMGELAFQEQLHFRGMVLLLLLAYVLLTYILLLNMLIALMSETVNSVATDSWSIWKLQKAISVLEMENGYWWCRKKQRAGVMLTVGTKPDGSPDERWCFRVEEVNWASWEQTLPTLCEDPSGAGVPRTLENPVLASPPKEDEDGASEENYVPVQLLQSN
Procedure, shortened: (§4)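 HEK293 cells grown in DMEM with 10% human serum at 37 °C/10% CO2 and transfected with the TRPV channel. Cells were loaded with 4 µM Fura-2 AM for 30 min at 37 °C and perfused with Krebs buffer (1.5 mM CaCl2, pH 7.4). Read-out is single-cell 340/380 nm fura-2 ratio imaging against nontransfected cells.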

[11] = target: T2, Transient receptor potential cation channel subfamily V member 3 (Homo sapiens) (UniProt Q8NET8); assay: Activation of TRPV3 expressed in HEK293 cells assessed as increase in intracellular calcium concentration; format: cell-based; procedure, shortened: as §4
T2 sequence (whole entry): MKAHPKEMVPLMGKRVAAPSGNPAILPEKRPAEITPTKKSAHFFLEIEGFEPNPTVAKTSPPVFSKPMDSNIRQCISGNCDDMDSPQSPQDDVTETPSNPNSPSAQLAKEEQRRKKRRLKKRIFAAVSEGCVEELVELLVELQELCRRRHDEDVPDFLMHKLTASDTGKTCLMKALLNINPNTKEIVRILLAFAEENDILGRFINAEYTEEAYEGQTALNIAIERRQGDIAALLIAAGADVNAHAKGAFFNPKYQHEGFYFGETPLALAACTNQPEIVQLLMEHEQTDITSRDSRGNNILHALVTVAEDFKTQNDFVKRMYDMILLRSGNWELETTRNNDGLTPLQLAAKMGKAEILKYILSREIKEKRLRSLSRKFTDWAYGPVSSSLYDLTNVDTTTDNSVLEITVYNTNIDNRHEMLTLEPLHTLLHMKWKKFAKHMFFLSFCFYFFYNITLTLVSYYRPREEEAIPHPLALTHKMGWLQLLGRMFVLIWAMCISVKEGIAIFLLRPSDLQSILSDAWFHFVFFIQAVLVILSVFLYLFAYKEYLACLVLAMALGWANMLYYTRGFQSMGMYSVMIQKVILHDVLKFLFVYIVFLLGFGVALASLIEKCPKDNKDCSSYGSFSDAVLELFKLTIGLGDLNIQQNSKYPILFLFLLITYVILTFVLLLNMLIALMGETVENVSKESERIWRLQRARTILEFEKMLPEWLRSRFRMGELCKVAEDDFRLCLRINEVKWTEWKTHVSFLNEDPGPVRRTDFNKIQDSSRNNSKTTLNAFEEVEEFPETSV

[12] = target: Transient receptor potential cation channel subfamily V member 1 (Homo sapiens) (UniProt Q8NER1); assay: Activation of TRPV1 expressed in HEK293 cells assessed as increase in intracellular calcium concentration; format: cell-based; procedure, shortened: as §4
[13] = target: Transient receptor potential cation channel subfamily V member 4 (Mus musculus) (UniProt Q9EPK8); assay: Agonist activity at mouse wild type TRPV4 expressed in HEK293 cells assessed as increase in intracellular calcium measured by fura-2 fluorescence ratio; format: functional, cell-based
Procedure, shortened: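 Mouse TRPV4 (pCAGGS/Ires-GFP) transiently transfected into HEK293 cells, incubated overnight, then seeded on poly-L-lysine coverslips. GFP-positive cells loaded with 4 µM Fura-2 AM for 30 min at 37 °C and perfused with Krebs (pH 7.4). ΔFura-2 ratio taken as (Rt−R0)/R0 at the maximal response. EC50 from a Hill fit over >15 cells from three transfections, mean ± SEM.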

[14] = target: Transient receptor potential cation channel subfamily V member 4 (Mus musculus) (UniProt Q9EPK8); assay: Activation of mouse wild type TRPV4 expressed in HEK293 cells assessed as increase in intracellular calcium concentration at 500 nM
[15] = tested on: Transient receptor potential cation channel subfamily V member 4 (Mus musculus), Q9EPK8 [Y556A]; assay: Agonist activity at mouse TRPV4 Y556A mutant expressed in HEK293 cells assessed as increase in intracellular calcium measured by fura-2 fluorescence ratio; format: functional, cell-based
Procedure, shortened: (§5)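 HEK293 cells transiently transfected with W586A or Y556A mouse TRPV4 mutants alongside wild type. Dose-response by single-cell fura-2 Ca2+ imaging, read as ΔFura-2 ratio. More than 15 cells per point from three independent transfections. Hill fit used, significance set at p < 0.05.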

[16] = target: Transient receptor potential cation channel subfamily V member 4 (Mus musculus) (UniProt Q9EPK8); assay: Activation of mouse wild type TRPV4 expressed in HEK293 cells assessed as increase in intracellular calcium concentration at 500 nM in presence of TRP antagonist ruthenium red
[17] = target: Transient receptor potential cation channel subfamily V member 4 (Mus musculus) (UniProt Q9EPK8); assay: Activation of mouse wild type TRPV4 expressed in HEK293 cells assessed as increase in intracellular calcium concentration at 0.1 uM; format: cell-based
[18] = tested on: Transient receptor potential cation channel subfamily V member 4 (Mus musculus), Q9EPK8 [W586A]; assay: Agonist activity at mouse TRPV4 W586A mutant expressed in HEK293 cells assessed as increase in intracellular calcium measured by fura-2 fluorescence ratio; format: functional, cell-based; procedure, shortened: as §5
[19] = tested on: HEK293; assay: Effect on intracellular calcium level in non transfected HEK293 cells at >10 uM; format: functional, cell-based; details: Homo sapiens
Procedure, shortened: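 GFP-negative (untransfected) HEK293 cells from the same coverslips were imaged by fura-2 ratio. Compound was applied at concentrations above 10 µM.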

Transient receptor potential cation channel subfamily V member 4 (Mus musculus), sequence (Q9EPK8 whole entry, the tested form may be a part): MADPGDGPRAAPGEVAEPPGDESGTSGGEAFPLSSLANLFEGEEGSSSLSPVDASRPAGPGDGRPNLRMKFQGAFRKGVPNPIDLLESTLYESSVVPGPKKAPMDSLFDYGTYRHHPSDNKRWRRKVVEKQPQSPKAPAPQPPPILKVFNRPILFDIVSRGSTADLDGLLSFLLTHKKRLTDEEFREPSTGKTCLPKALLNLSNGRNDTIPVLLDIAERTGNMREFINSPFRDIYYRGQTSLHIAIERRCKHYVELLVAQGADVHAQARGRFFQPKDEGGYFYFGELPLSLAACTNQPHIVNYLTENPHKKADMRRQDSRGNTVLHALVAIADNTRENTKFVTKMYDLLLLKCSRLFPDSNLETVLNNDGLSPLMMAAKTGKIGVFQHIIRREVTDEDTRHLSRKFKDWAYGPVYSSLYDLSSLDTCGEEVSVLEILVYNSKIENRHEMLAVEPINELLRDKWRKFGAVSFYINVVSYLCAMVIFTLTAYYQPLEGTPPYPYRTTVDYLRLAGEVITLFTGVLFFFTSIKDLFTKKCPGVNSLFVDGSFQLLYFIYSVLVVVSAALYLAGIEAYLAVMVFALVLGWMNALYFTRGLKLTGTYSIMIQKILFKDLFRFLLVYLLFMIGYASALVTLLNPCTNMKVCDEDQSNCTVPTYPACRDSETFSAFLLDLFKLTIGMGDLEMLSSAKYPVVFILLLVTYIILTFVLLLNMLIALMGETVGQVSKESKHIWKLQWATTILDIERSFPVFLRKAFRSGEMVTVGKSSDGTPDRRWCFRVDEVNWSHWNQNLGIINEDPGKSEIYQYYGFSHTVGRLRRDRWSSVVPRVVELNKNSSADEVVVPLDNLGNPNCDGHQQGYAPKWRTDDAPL
Transient receptor potential cation channel subfamily V member 4 (Mus musculus, UniProt Q9EPK8), sequence (Q9EPK8 whole entry, the tested form may be a part): as above
Transient receptor potential cation channel subfamily V member 4 (Mus musculus, UniProt Q9EPK8, Y556A), sequence (Q9EPK8 whole entry Y556A): as the sequence (Q9EPK8 whole entry, the tested form may be a part) above, with Y556A counted along it
Transient receptor potential cation channel subfamily V member 4 (Mus musculus, UniProt Q9EPK8, S557A), sequence (Q9EPK8 whole entry S557A): as the sequence (Q9EPK8 whole entry, the tested form may be a part) above, with S557A counted along it
Transient receptor potential cation channel subfamily V member 4 (Mus musculus, UniProt Q9EPK8, W586A), sequence (Q9EPK8 whole entry W586A): as the sequence (Q9EPK8 whole entry, the tested form may be a part) above, with W586A counted along it
Transient receptor potential cation channel subfamily V member 4 (Mus musculus), Q9EPK8 [Y556A], sequence (Q9EPK8 whole entry Y556A): as the sequence (Q9EPK8 whole entry, the tested form may be a part) above, with Y556A counted along it
Transient receptor potential cation channel subfamily V member 4 (Mus musculus), Q9EPK8 [W586A], sequence (Q9EPK8 whole entry W586A): as the sequence (Q9EPK8 whole entry, the tested form may be a part) above, with W586A counted along it
Transient receptor potential cation channel subfamily V member 1 (Homo sapiens), sequence (Q8NER1 whole entry): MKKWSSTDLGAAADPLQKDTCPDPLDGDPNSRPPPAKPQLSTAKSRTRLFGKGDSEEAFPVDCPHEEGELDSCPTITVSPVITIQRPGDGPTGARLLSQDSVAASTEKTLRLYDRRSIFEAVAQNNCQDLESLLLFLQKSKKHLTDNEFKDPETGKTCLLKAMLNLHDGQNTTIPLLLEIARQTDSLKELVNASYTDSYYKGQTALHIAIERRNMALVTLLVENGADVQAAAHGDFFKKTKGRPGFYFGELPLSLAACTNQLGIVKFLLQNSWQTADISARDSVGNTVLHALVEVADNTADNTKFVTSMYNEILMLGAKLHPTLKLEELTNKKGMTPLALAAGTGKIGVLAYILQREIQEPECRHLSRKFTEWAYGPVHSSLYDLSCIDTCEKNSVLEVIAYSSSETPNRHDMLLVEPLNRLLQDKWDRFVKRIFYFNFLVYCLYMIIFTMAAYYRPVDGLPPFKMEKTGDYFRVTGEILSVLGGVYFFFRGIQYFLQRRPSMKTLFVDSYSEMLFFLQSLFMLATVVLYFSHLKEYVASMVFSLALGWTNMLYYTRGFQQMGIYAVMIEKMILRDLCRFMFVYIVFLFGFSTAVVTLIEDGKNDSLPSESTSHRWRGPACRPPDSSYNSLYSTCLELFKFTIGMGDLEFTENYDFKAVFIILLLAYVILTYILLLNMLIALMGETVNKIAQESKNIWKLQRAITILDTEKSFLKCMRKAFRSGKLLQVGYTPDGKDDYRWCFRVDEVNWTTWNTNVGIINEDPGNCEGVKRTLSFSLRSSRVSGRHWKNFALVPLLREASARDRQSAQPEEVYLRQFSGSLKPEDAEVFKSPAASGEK

Structure (SMILES) | EC50 [1] | EC50 [2] | Activity [3] | EC50 [4] | Activity [6] | EC50 [9] | also measured
CCCCCCCCCCCCCC(=O)O[C@@H]1[C@@H](C)[C@@]2(O)[C@@H](C=C(CO)C[C@@]3(O)C(=O)C(C)=C[C@@H]23)[C@@H]2C(C)(C)[C@]12OC(=O)CCCCCCCCCCCCC | 2.83 µM |  |  |  |  |  | 
CCCCCCCCC(=O)O[C@@H]1[C@@H](C)[C@@]2(O)[C@@H](C=C(CO)C[C@@]3(O)C(=O)C(C)=C[C@@H]23)[C@@H]2C(C)(C)[C@]12OC(=O)CCCCCCCC | > 50 µM |  |  |  |  |  | 
CCCCCC(=O)O[C@@H]1[C@@H](C)[C@@]2(O)[C@@H](C=C(CO)C[C@@]3(O)C(=O)C(C)=C[C@@H]23)[C@@H]2C(C)(C)[C@]12OC(=O)CCCCC | 0.07 µM | 2.79 µM | 354 | 2.84 µM | 806 | 0.36 µM | Activity [5]: Dose-dependent effect; Activity [7]: inactive; Activity [8]: inactive
CC(=O)O[C@@H]1[C@@H](C)[C@@]2(O)[C@@H](C=C(CO)C[C@@]3(O)C(=O)C(C)=C[C@@H]23)[C@@H]2C(C)(C)[C@]12OC(C)=O | > 50 µM |  |  |  |  |  | 
CCCCCCCCCC(=O)O[C@@H]1[C@@H](C)[C@]2(O)[C@@H]3C4C([C@H]2[C@@H]2C(C)(C)[C@]12OC(=O)CCCCCCCCC)C1(CO)C[C@H]3C(=O)C41C (stereo partly drawn) | 0.175 µM | 9.36 µM | 505 | 3.64 µM | 635 | 0.24 µM | Activity [10]: inactive; Activity [11]: inactive; Activity [12]: inactive; Activity [13]: Active; Activity [14]: Active; Activity [15]: Active; Activity [16]: inactive; Activity [17]: Active; Activity [18]: Active; Activity [19]: Active
